Test results reported in ChEMBL document CHEMBL5712917, “G9a regulates tumorigenicity and stemness through genome-wide DNA methylation reprogramming in non-small cell lung cancer” (Clin Epigenetics, 2020).
The source made the active and inactive calls.

What was measured:
[1] = tested on: LCSC-2 (human); test: Antitumor activity against human LCSC-2 cells xenografted in NOD-SCID mouse assessed as increase in SP5 expression at 10 mg/kg, ip administered for 8 weeks by immunohistochemical staining assay
[2] = tested on: LCSC-4; test: Antitumor activity against human LCSC-4 cells assessed as increase in FOXP1 expression by Western blot analysis; format: functional, cell-based
Procedure, shortened: (§1)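 Western blot on TICs exposed to G9A inhibitor. Cells lysed in 2X SDS buffer; 10 μl lysate or 20 μg protein run on 4–12% SDS-PAGE, transferred to PVDF, blocked in 5% non-fat milk/TBST, then probed with primary and secondary antibodies against each target protein.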

[3] = tested on: LCSC-2; test: Antitumor activity against human LCSC-2 cells assessed as increase in CDYL2 expression by Western blot analysis; format: functional, cell-based
Procedure, shortened: as §1

[4] = tested on: LCSC-1; test: Antitumor activity against human LCSC-1 cells assessed as decrease in tumor sphere formation at 10 uM for 72 hrs; format: functional, cell-based
Procedure, shortened: (§2)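 Single cells from accutase-dissociated tumorspheres, 50,000–100,000 per well, grown in serum-free sphere medium (B-27, EGF, FGF, heparin). Exposed to 10 μM inhibitor at 37 °C for 72 h, then imaged. Sphere-forming capacity was scored by sphere size, and treated cells were compared with control by t test.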

[5] = tested on: LCSC-2; test: Antitumor activity against human LCSC-2 cells assessed as increase in DPP4 expression by Western blot analysis; format: functional, cell-based
Procedure, shortened: as §1

[6] = tested on: LCSC-4; test: Antitumor activity against human LCSC-4 cells xenografted in NOD-SCID mouse assessed as decrease in G9a expression at 10 mg/kg, ip administered for 8 weeks by immunohistochemical staining assay; format: functional, organism-based
Procedure, shortened: (§3)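 NOD-SCID mice given 100,000 single cells from dissociated wild-type TIC spheres subcutaneously. Established tumors split into vehicle or 10 mg/kg inhibitor groups, dosed intraperitoneally for 8 weeks. Tumor size measured weekly and tumor weight taken at euthanasia. Tumors fixed in 10% formaldehyde and stained by IHC (×20) for G9A, H3K9Me2, FOXP1 and SP5; t test.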

[7] = tested on: LCSC-2 (human); test: Antitumor activity against human LCSC-2 cells xenografted in NOD-SCID mouse assessed as suppression of tumor volume at 10 mg/kg, ip administered for 8 weeks
[8] = tested on: LCSC-4; test: Antitumor activity against human LCSC-4 cells xenografted in NOD-SCID mouse assessed as increase in SP5 expression at 10 mg/kg, ip administered for 8 weeks by immunohistochemical staining assay; format: functional, organism-based
Procedure, shortened: as §3

[9] = tested on: LCSC-4; test: Antitumor activity against human LCSC-4 cells assessed as increase in STAMBPL1 expression by Western blot analysis; format: functional, cell-based
Procedure, shortened: as §1

[10] = tested on: LCSC-2; test: Antitumor activity against human LCSC-2 cells assessed as decrease in cell proliferation at 10 uM for 72 hrs by CCK-8 assay; format: functional, cell-based
Procedure, shortened: (§4)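 TIC spheres dissociated to single cells with accutase and grown in serum-free DMEM/F12 with B-27, 25 ng/ml EGF, 25 ng/ml FGF and heparin. Cells were treated with 10 μM inhibitor at 37 °C for 72 h in 96-well format. CCK-8 solution was then added for 1–4 h and absorbance read at 450 nm. Groups compared against control by t test.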

[11] = tested on: LCSC-4; test: Antitumor activity against human LCSC-4 cells assessed as increase in CDYL2 expression by Western blot analysis; format: functional, cell-based
Procedure, shortened: as §1

[12] = tested on: LCSC-1; test: Antitumor activity against human LCSC-1 cells assessed as decrease in cell proliferation at 10 uM for 72 hrs by CCK-8 assay; format: functional, cell-based
Procedure, shortened: as §4

[13] = tested on: LCSC-4; test: Antitumor activity against human LCSC-4 cells xenografted in NOD-SCID mouse assessed as increase in FOXP1 expression at 10 mg/kg, ip administered for 8 weeks by immunohistochemical staining assay; format: functional, organism-based
Procedure, shortened: as §3

[14] = tested on: LCSC-2; test: Antitumor activity against human LCSC-2 cells assessed as increase in ROBO1 expression by Western blot analysis; format: functional, cell-based
Procedure, shortened: as §1

[15] = tested on: LCSC-2; test: Antitumor activity against human LCSC-2 cells assessed as increase in STAMBPL1 expression by Western blot analysis; format: functional, cell-based
Procedure, shortened: as §1

[16] = tested on: LCSC-2 (human); test: Antitumor activity against human LCSC-2 cells xenografted in NOD-SCID mouse assessed as decrease in G9a expression at 10 mg/kg, ip administered for 8 weeks by immunohistochemical staining assay
[17] = tested on: LCSC-4; test: Antitumor activity against human LCSC-4 cell assessed as decrease in cell proliferation at 10 uM for 72 hrs by CCK-8 assay; format: functional, cell-based
Procedure, shortened: as §4

[18] = tested on: LCSC-2; test: Antitumor activity against human LCSC-2 cells assessed as decrease in tumor sphere formation at 10 uM for 72 hrs; format: functional, cell-based
Procedure, shortened: as §2

[19] = tested on: LCSC-4; test: Antitumor activity against human LCSC-4 cells assessed as increase in DPP4 expression by Western blot analysis; format: functional, cell-based
Procedure, shortened: as §1

[20] = tested on: LCSC-2 (human); test: Antitumor activity against human LCSC-2 cells xenografted in NOD-SCID mouse assessed as decrease in H3K9Me2 expression at 10 mg/kg, ip administered for 8 weeks by immunohistochemical staining assay
[21] = tested on: LCSC-4; test: Antitumor activity against human LCSC-4 cells assessed as decrease in tumor sphere formation at 10 uM for 72 hrs; format: functional, cell-based
Procedure, shortened: as §2

[22] = tested on: LCSC-2 (human); test: Antitumor activity against human LCSC-2 cells xenografted in NOD-SCID mouse assessed as increase in FOXP1 expression at 10 mg/kg, ip administered for 8 weeks by immunohistochemical staining assay
[23] = tested on: LCSC-4; test: Antitumor activity against human LCSC-4 cells xenografted in NOD-SCID mouse assessed as suppression of tumor volume at 10 mg/kg, ip administered for 8 weeks; format: functional, organism-based
Procedure, shortened: as §3

[24] = tested on: LCSC-2; test: Antitumor activity against human LCSC-2 cells assessed as increase in SP5 expression by Western blot analysis; format: functional, cell-based
Procedure, shortened: as §1

[25] = tested on: LCSC-4; test: Antitumor activity against human LCSC-4 cells xenografted in NOD-SCID mouse assessed as decrease in H3K9Me2 expression at 10 mg/kg, ip administered for 8 weeks by immunohistochemical staining assay; format: functional, organism-based
Procedure, shortened: as §3

[26] = tested on: LCSC-4; test: Antitumor activity against human LCSC-4 cells assessed as increase in SP5 expression by Western blot analysis; format: functional, cell-based
Procedure, shortened: as §1

[27] = tested on: LCSC-2; test: Antitumor activity against human LCSC-2 cells assessed as increase in FOXP1 expression by Western blot analysis; format: functional, cell-based
Procedure, shortened: as §1

[28] = tested on: LCSC-4; test: Antitumor activity against human LCSC-4 cells assessed as increase in ROBO1 expression by Western blot analysis; format: functional, cell-based
Procedure, shortened: as §1

Measured: Activity

COc1cc2c(NC3CCN(C(C)C)CC3)nc(N3CCC(F)(F)CC3)nc2cc1OCCCN1CCCC1
active: all assays above
